According to ChEMBL document CHEMBL4196009, “Novel vitexin-inspired scaffold against leukemia” (Eur J Med Chem, 2018):
Values belong to the molecule of their own block, whether it stands above or below them. Activity calls are given as the source filed them. The rule behind the calls is not given here.

What was measured:
KOPN-8 [1] = experiment: Antiproliferative activity against human KOPN8 cells after 72 hrs by CelTiter-Glo assay; type: functional, cell-based; conditions: KOPN-8, 72 h
SEM cells = experiment: Antiproliferative activity against human SEM cells after 72 hrs by CelTiter-Glo assay; type: functional, cell-based
SUP-B15 [2] = experiment: Antiproliferative activity against human SUP-B15 cells after 72 hrs by CelTiter-Glo assay; type: functional, cell-based; conditions: SUP-B15, 72 h
UoC-B1 = experiment: Antiproliferative activity against human UOCB1 cells after 72 hrs by CelTiter-Glo assay; type: functional, cell-based; conditions: UoC-B1, 72 h
HepG2 = experiment: Antiproliferative activity against human HepG2 cells after 72 hrs by CelTiter-Glo assay; type: functional, cell-based; conditions: HepG2, 72 h
BJ = experiment: Antiproliferative activity against human BJ cells after 72 hrs by CelTiter-Glo assay; type: cell-based
SUP-B15 [3] = experiment: Induction of apoptosis in human SUP-B15 cells assessed as early apoptotic cells at 5 uM after 24 hrs by Annexin V-FITC/propidium iodide staining-based flow cytometry (reference value: 0.1%); type: functional
KOPN-8 [4] = experiment: Induction of apoptosis in human KOPN8 cells assessed as upregulation of cleaved PARP level at 0.5 uM after 3 hrs by Western blot analysis; type: functional, cell-based
Method in brief: (§1)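 KOPN-8 cells were exposed to compound for 3 h and 24 h, with or without N-acetylcysteine added to a parallel set as antioxidant. Lysates were analysed by Western blot for cleaved PARP, Mcl-1, Ser-2-phosphorylated RNAPII CTD, cMyc, total Rb and pRb. Signals were compared against controls for dose-dependent change.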

KOPN-8 [5] = experiment: Induction of apoptosis in human KOPN8 cells assessed as upregulation of cleaved PARP level at 0.5 uM pre-treated with NAC for 1 hr and measured after 24 hrs by Western blot analysis; type: functional, cell-based; method in brief: as §1
[6] = molecular target: T1, Retinoblastoma-associated protein (Homo sapiens) (UniProt P06400); experiment: Inhibition of Rb phosphorylation in human KOPN8 cells assessed as ratio of phosphorylated Rb to total Rb levels at 0.5 uM after 3 hrs by Western blot analysis relative to control; type: cell-based
T1 sequence (whole entry): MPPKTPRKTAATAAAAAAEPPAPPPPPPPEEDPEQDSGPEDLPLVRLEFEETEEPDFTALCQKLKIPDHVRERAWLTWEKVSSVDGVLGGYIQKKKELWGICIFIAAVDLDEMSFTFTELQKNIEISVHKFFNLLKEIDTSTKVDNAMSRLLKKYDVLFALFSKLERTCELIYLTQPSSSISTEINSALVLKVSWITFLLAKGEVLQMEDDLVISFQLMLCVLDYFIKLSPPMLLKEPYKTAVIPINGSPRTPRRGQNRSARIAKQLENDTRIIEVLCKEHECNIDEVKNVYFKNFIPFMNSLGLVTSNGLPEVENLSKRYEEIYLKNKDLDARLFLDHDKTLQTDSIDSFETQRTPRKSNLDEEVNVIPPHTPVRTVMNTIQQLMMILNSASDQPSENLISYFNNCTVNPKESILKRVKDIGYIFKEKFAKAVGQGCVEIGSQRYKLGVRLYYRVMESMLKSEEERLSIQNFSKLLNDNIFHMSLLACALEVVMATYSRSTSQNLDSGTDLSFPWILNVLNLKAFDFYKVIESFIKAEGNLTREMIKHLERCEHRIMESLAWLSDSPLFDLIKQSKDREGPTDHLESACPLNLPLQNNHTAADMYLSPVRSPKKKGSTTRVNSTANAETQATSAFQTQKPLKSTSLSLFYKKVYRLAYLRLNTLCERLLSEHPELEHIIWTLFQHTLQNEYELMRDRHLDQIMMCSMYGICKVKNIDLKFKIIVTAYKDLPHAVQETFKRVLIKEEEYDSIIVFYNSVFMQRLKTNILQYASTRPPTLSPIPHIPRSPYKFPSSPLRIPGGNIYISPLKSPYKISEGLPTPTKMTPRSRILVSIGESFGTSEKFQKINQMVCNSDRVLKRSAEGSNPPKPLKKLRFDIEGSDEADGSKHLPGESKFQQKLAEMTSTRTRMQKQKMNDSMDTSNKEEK
Method in brief: (§2)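 KOPN-8 pre-B ALL cells were treated for 3 h and 24 h, with or without N-acetyl cysteine added to a parallel set of cells as an antioxidant/ROS quencher. Lysates were analysed by Western blot for phosphorylated Rb and total Rb. The same blots also probed PARP cleavage, Mcl-1, Ser-2-phosphorylated RNAPII CTD and cMyc.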

KOPN-8 [7] = experiment: Induction of apoptosis in human KOPN8 cells assessed as effect on Mcl-1 level at 0.5 uM after 24 hrs by Western blot analysis relative to control; type: functional
SUP-B15 [8] = experiment: Induction of apoptosis in human SUP-B15 cells assessed as early apoptotic cells at 10 uM after 24 hrs by Annexin V-FITC/propidium iodide staining-based flow cytometry (reference value: 0.1%); type: functional
KOPN-8 [9] = experiment: Downregulation of total Rb expression in human KOPN8 cells after 24 hrs by Western blot analysis; type: cell-based; conditions: kopn-8, 24 h
Method in brief: (§3)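 KOPN-8 cells were treated at 10–100 µM final, with or without N-acetylcysteine co-addition, for 3 h and 24 h. Lysates were analysed by Western blot for PARP cleavage, Mcl-1, phospho-Ser2 RNAPII CTD, c-Myc, total Rb and pRb. Levels are relative to the vehicle control.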

MCF7 = experiment: Induction of oxidative stress in human MCF7 cells transfected with mRuby-Mito-7 with fugene assessed as increase in intracellular total ROS levels at 50 uM measured after 1 hr by fluorimetric analysis; type: functional, cell-based
Method in brief: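 MCF-7 cells carried an mRuby-Cox8A mitochondrial label. They were exposed to 50 of compound, alone or together with 50 of N-acetylcysteine, for 1 h. Cells were then stained with CellROX green (ex/em 485/520 nm) plus Hoechst 33342 nuclear stain. Total and mitochondrial ROS fluorescence was imaged in live cells and quantified relative to control.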

KOPN-8 [10] = experiment: Induction of apoptosis in human KOPN8 cells assessed as effect on Mcl-1 level at 10 uM after 24 hrs by Western blot analysis relative to control; type: functional; method in brief: as §3
Homo sapiens [11] = organism: Homo sapiens; experiment: Inhibition of RNA polymerase 2 C-terminal domain phosphorylation at Ser2 residue in human KOPN8 cells at 100 uM after 3 hrs by Western blot analysis relative to control; type: cell-based; method in brief: as §1
Homo sapiens [12] = organism: Homo sapiens; experiment: Inhibition of RNA polymerase 2 C-terminal domain phosphorylation at Ser2 residue in human KOPN8 cells at 30 uM after 24 hrs by Western blot analysis relative to control; type: cell-based; method in brief: as §1
KOPN-8 [13] = experiment: Effect on c-Myc expression in human KOPN8 cells at 100 uM after 3 hrs by Western blot analysis relative to control; type: functional; method in brief: as §3
[14] = molecular target: T1, Retinoblastoma-associated protein (Homo sapiens); experiment: Inhibition of Rb phosphorylation in human KOPN8 cells assessed as ratio of phosphorylated Rb to total Rb levels at 100 uM after 3 hrs by Western blot analysis relative to control; type: cell-based; method in brief: as §2
[15] = molecular target: T1, Retinoblastoma-associated protein (Homo sapiens); experiment: Inhibition of Rb phosphorylation in human KOPN8 cells assessed as ratio of phosphorylated Rb to total Rb levels at 100 uM pre-treated with NAC for 1 hr and measured after 3 hrs by Western blot analysis relative to control; type: cell-based; method in brief: as §2
[16] = molecular target: T1, Retinoblastoma-associated protein (Homo sapiens); experiment: Inhibition of Rb phosphorylation in human KOPN8 cells assessed as ratio of phosphorylated Rb to total Rb levels at 100 uM pre-treated with NAC for 1 hr and measured after 24 hrs by Western blot analysis relative to control; type: cell-based; method in brief: as §2

EC50 (HepG2): 0.286 µM | fold change (FC) [6]: 1
Structure (SMILES): CN(C)C(=O)c1cc2cnc(Nc3ccc(N4CCNCC4)cn3)nc2n1C1CCCC1 [RIBOCICLIB]
EC50 (KOPN-8 [1]): 0.501 µM | EC50 (SEM cells): 0.461 µM | EC50 (SUP-B15 [2]): > 65.5 µM | EC50 (UoC-B1): > 65.5 µM | EC50 (BJ): > 65.5 µM | Activity (SUP-B15 [3]): 0.3% | Activity (KOPN-8 [4]): Active | Activity (KOPN-8 [5]): Active | fold change (FC) (KOPN-8 [7]): 1.1

EC50 (HepG2): > 17.3 µM | Activity (KOPN-8 [9]): Dose-dependent effect | fold change (FC) [14]: 1 | fold change (FC) [15]: 1.1 | fold change (FC) [16]: 1.2
Structure (SMILES): COc1ccc(-c2c(I)c(=O)c3c(OC)cc(OC)cc3n2S(=O)(=O)c2ccc(OC)cc2)cc1
EC50 (KOPN-8 [1]): 8.58 µM | EC50 (SEM cells): 5.52 µM | EC50 (SUP-B15 [2]): 12.3 µM | EC50 (UoC-B1): 2.55 µM | EC50 (BJ): > 34.5 µM | Activity (SUP-B15 [8]): 0.1% | Activity (MCF7): Active | fold change (FC) (KOPN-8 [10]): 1.1 | fold change (FC) (Homo sapiens [11]): 1.4 | fold change (FC) (Homo sapiens [12]): 1.6 | fold change (FC) (KOPN-8 [13]): 0.2
